Measurements reported in ChEMBL document CHEMBL2046422, “Structure-activity relationship of nonacidic quinazolinone inhibitors of human microsomal prostaglandin synthase 1 (mPGES 1)” (J Med Chem, 2012).

Key:
[1] = molecular target: Prostaglandin G/H synthase 1 (Homo sapiens) (UniProt P23219); experiment: Inhibition of COX1 in human whole blood assessed as residual TXB2 level at 10 uM after 1 hr by LC-MS/MS analysis relative to control
Summary of the method: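 Human venous blood was drawn without additives, and compound was added. Samples clotted at 37 °C for 1 h; negative controls were chilled on ice at once. After 5 min on ice, plasma was separated at 4 °C. It was mixed with H₃PO₄, EDTA, BHT and deuterated internal standards, then put through solid-phase extraction. TXB₂ and PGD₂ were measured by LC-MS/MS, relative to vehicle-treated blood.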

[2] = molecular target: T1, Prostaglandin G/H synthase 1 (Ovis aries) (UniProt P05979); experiment: Inhibition of ovine COX1-mediated PGE2 synthesis using PGH2 as substrate at 1 uM by LC-MS/MS analysis relative to control
T1 sequence (whole entry): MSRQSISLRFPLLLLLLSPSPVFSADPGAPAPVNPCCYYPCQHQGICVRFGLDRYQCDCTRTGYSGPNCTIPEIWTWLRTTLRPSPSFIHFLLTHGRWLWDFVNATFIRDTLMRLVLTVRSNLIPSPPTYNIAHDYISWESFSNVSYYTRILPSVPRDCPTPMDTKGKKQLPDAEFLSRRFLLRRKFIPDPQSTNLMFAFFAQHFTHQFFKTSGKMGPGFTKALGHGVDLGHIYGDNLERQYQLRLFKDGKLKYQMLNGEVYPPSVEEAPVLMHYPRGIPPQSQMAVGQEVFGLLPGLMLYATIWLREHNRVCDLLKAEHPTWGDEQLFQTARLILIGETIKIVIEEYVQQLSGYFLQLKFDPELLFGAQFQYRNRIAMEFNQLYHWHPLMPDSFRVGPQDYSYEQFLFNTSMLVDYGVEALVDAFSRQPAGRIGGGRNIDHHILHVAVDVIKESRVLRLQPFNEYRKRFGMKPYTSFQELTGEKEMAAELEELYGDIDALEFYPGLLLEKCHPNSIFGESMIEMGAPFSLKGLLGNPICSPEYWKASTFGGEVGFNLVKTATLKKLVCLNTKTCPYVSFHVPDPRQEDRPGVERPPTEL
Summary of the method: (§1)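 Direct enzyme test with a COX inhibitor screening kit, run per the kit protocol: COX-1 was ovine, COX-2 human recombinant. […] Prostaglandins were quantified by LC-MS/MS after solid-phase extraction. Mean of n ≥ 3.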

Prostaglandin E synthase = molecular target: T2, Prostaglandin E synthase (Homo sapiens, UniProt O14684); experiment: Inhibition of mPGES-1 derived from IL1beta and TNFalpha stimulated human HeLa cells microsomal fraction using PGH2 as substrate preincubated for 30 mins prior to substrate addition measured after 1 min by LC-MS/MS analysis
T2 sequence (O14684 whole entry): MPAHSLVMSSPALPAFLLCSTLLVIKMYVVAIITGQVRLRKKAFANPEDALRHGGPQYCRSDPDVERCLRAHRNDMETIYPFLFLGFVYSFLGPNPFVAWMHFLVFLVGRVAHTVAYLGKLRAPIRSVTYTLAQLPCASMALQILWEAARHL
Summary of the method: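 Microsomes were pelleted by ultracentrifugation and resuspended in buffer with 2.5 mM GSH; protein was measured by Bradford. Screening used 1 μM final compound, and IC₅₀ (95% CI) came from increasing concentrations. PGE₂ was read by LC-MS/MS after solid-phase extraction with deuterated standards; n ≥ 3.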

[3] = molecular target: T3, Prostaglandin E synthase (Homo sapiens) (UniProt O14684); experiment: Inhibition of mPGES-1 derived from IL1beta and TNFalpha stimulated human HeLa cells microsomal fraction using PGH2 as substrate at 1 uM preincubated for 30 mins prior to substrate addition measured after 1 min by LC-MS/MS analysis relative to control
T3 sequence (whole entry): T2 sequence (O14684 whole entry)
Summary of the method: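 Microsomes were pelleted by ultracentrifugation and resuspended in buffer with 2.5 mM GSH; protein was measured by Bradford. PGE₂ was read by LC-MS/MS after solid-phase extraction with deuterated standards; n ≥ 3.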

[4] = molecular target: T4, 5-lipoxygenase/FLAP (Homo sapiens) (UniProt P09917+P20292); experiment: Inhibition of 5-lipoxygenase/FLAP in calcium ionophore-stimulated human whole blood assessed as 5(s)HETE level at 10 uM preincubated for 15 mins prior to calcium ionophore-stimulation measured after 15 mins by LC-MS/MS analysis; assay type: protein-complex assay; set-up: scale not given: the % may be the effect or the level left
Summary of the method: (§2)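 Heparinized human whole blood (500 μL) was preincubated with compound for 15 min at 37 °C. It was then stimulated with 20 μM calcium ionophore A23187 in autologous plasma for 15 min at 37 °C and chilled on ice for 5 min. Plasma was collected by centrifugation at 4 °C. Eicosanoids were recovered by liquid–liquid extraction with deuterated internal standards and quantified by LC-MS/MS (MRM). Levels are relative to vehicle-treated blood.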

[5] = molecular target: T4, 5-lipoxygenase/FLAP (Homo sapiens); experiment: Inhibition of 5-lipoxygenase/FLAP in calcium ionophore-stimulated human whole blood assessed as residual LTB4 level at 10 uM preincubated for 15 mins prior to calcium ionophore-stimulation measured after 15 mins by LC-MS/MS analysis; assay type: protein-complex assay; summary of the method: as §2
HeLa = experiment: Cytotoxicity against IL1beta and TNFalpha-stimulated human HeLa cells at 1 to 10 uM after 24 hrs by WST1 assay; assay type: cell-based
Summary of the method: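 HeLa cells were seeded at 3 × 10³ per well and grown 24 h at 37 °C. They were then stimulated with IL-1β (1 ng/mL) + TNFα (5 ng/mL) while treated with compound at 1, 10 or 100 μM, or DMSO, for 24 h. WST-1 was added for 90–150 min and absorbance read at 450 nm against 620 nm. Viability is percent of DMSO control, SEM, n ≥ 3.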

[6] = molecular target: T5, Prostaglandin G/H synthase 2 (Homo sapiens) (UniProt P35354); experiment: Inhibition of human recombinant COX2-mediated PGE2 synthesis using PGH2 as substrate at 1 uM by LC-MS/MS analysis relative to control; summary of the method: as §1
T5 sequence (whole entry): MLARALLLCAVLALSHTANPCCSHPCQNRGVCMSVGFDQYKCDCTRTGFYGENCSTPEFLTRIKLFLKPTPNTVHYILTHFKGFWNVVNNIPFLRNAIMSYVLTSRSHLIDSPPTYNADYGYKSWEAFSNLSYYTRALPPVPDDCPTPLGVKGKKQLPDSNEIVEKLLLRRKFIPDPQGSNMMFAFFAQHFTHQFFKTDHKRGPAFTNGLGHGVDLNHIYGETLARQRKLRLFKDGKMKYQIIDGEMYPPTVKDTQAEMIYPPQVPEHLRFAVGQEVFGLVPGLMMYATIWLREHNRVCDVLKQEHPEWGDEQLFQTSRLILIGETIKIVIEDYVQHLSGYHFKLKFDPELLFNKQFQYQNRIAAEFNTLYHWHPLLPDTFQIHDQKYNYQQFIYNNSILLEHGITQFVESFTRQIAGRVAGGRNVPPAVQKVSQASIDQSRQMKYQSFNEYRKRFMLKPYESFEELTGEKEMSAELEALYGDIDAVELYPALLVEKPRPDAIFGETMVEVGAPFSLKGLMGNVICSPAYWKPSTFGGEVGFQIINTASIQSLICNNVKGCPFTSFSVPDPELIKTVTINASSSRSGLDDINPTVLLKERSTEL

[7] = molecular target: T4, 5-lipoxygenase/FLAP (Homo sapiens); experiment: Inhibition of 5-lipoxygenase/FLAP in calcium ionophore-stimulated human whole blood assessed as residual 12(s)HETE level at 10 uM preincubated for 15 mins prior to calcium ionophore-stimulation measured after 15 mins by LC-MS/MS analysis; assay type: protein-complex assay; summary of the method: as §2

Sequence of Prostaglandin G/H synthase 1 (Homo sapiens) (P23219 whole entry): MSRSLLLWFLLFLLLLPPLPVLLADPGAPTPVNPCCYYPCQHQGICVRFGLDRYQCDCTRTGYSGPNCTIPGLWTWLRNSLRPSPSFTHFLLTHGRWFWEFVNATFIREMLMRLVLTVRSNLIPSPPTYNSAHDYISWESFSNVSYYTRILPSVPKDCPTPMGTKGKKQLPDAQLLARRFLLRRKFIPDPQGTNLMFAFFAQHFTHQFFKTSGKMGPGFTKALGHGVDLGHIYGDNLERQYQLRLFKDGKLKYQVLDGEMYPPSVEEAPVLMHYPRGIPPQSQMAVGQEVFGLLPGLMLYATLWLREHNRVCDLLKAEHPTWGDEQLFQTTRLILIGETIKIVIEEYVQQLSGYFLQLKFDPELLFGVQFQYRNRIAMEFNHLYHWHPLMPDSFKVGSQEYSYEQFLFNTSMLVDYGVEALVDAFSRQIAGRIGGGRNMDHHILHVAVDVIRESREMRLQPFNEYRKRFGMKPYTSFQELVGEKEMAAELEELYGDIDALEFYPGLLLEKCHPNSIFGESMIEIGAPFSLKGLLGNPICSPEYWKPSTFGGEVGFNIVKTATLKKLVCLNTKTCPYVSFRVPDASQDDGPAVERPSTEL

| Compound | Activity [1] | inhibition [2] | IC50 (Prostaglandin E synthase) | inhibition [3] | Activity [4] | Activity [5] | Activity (HeLa) | inhibition [6] | Activity [7] |
| --- | --- | --- | --- | --- | --- | --- | --- | --- | --- |
| CCCc1nc2ccc(NC(=O)c3ccccc3Cl)cc2c(=O)n1Cc1ccc(-c2ccccc2)cc1 | 86.4% | 8.4% | 220 nM | 74.2% | 74.8% | 71.9% | Non-toxic | 5.8% | 110% |
| CCCc1nc2ccc(NC(=O)c3ccccc3C)cc2c(=O)n1Cc1cccc(Cl)c1 | 81.9% | < 0% | 260 nM | 63.1% | 74.4% | 72.7% | Non-toxic | < 0% | 88.9% |
| CCCc1nc2ccc(NC(=O)c3ccccc3Cl)cc2c(=O)n1Cc1ccc(-c2cccc(Cl)c2)cc1 | 90% | < 0% | 130 nM | 66.7% | 79% | 83% | – | 6.7% | 80% |
| CCCc1nc2ccc(NC(=O)c3c(F)cccc3Cl)cc2c(=O)n1Cc1cccc(Cl)c1 | 84.4% | < 0% | 370 nM | 75.6% | 92.1% | 94.1% | Non-toxic | < 0% | 123% |
| CCCc1nc2ccc(NC(=O)c3ccccc3Cl)cc2c(=O)n1Cc1ccc(-c2ccc(Cl)cc2)cc1 | 97.3% | 2.6% | – | 68.8% | 157% | 151% | Non-toxic | < 0% | 93.2% |
| CCCc1nc2ccc(NC(=O)c3ccccc3Cl)cc2c(=O)n1Cc1cccc(Cl)c1 | 90.4% | < 0% | 360 nM | 86.3% | 92% | 93.7% | Non-toxic | < 0% | 92.8% |
| CCCc1nc2ccc(NC(=O)c3ccccc3Cl)cc2c(=O)n1Cc1ccc(-c2cccc(OC)c2)cc1 | 89% | 20.1% | 210 nM | 71.5% | 67.8% | 70.9% | Non-toxic | 2.5% | 85.5% |
